These results are taken from ChEMBL document CHEMBL1949660 (Bioorg Med Chem Lett, 2012).

In data set [1] the target is T1, Histamine H3 receptor (Homo sapiens, UniProt Q9Y5N1). The data set is described as follows: Displacement of [3H]NAMH from human histamine H3 receptor expressed in CHO cells. The class given is cell-based. The gist of the method:
(§1)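 Radioligand displacement of [³H]NAMH from membranes isolated from CHO cells transfected with cloned human H₃ or rat H₃ receptors.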

The target in data set [2] is Histamine H3 receptor (Rattus norvegicus, UniProt Q9QYN8). The data set is described as follows: Displacement of [3H]NAMH from rat histamine H3 receptor expressed in CHO cells. Format: cell-based. Summed up:
as §1

Data set [3] concerns the target T1, Histamine H3 receptor. The data set can be described thus: Inverse agonist activity at human histamine H3 receptor assessed as inhibition of R-alpha-methylhistamine-induced [35S]GTPgammaS binding. The class given is functional.
Data set [4] in a line: Apparent permeability across human Caco2 cells. The class given is ADME, cell-based. To be noted: Caco-2.
Data set [5] can be described thus: Aqueous solubility of the compound at pH 2. The class given is physicochemical. To be noted: aqueous medium.
The nature of data set [6]: Aqueous solubility of the compound at pH 7.4. Format: physicochemical. The note with it: aqueous medium.
A short description of data set [7]: Half life in human liver microsomes. The class given is ADME, Microsome.
The nature of data set [8]: Half life in rat liver microsomes. Format: ADME, Microsome.
A short description of data set [9]: Half life in dog liver microsomes. Format: ADME, Canis lupus familiaris, Microsome.
Data set [10] can be described thus: Half life in monkey liver microsomes. Format: ADME, Macaca mulatta, Microsome. The note with it: rhesus monkey.
Data set [11] addresses T2, Cytochrome P450 1A2 (Homo sapiens, UniProt P05177).
T2 sequence (P05177 whole entry): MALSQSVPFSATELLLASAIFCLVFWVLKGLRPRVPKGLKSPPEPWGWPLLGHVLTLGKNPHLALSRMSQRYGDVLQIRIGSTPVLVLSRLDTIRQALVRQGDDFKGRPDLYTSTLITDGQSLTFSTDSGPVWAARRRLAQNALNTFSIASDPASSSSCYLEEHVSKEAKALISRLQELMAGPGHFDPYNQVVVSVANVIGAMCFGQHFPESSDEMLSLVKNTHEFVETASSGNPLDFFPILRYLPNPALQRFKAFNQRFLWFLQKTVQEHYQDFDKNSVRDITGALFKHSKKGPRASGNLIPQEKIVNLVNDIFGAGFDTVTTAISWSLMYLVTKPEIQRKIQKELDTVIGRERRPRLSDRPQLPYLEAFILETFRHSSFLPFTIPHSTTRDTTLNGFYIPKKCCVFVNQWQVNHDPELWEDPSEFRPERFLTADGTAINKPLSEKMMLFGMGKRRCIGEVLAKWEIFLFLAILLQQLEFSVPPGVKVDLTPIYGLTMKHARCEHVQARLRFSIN
The data set can be described thus: Inhibition of CYP1A2. The class given is ADME.

In data set [12] the target is Cytochrome P450 2C9 (Homo sapiens, UniProt P11712). The data set is described as follows: Inhibition of CYP2C9. The class given is ADME.
The target of data set [13] is Cytochrome P450 2C19 (Homo sapiens, UniProt P33261). The data set can be described thus: Inhibition of CYP2C19. Format: ADME.
Sequence of Cytochrome P450 2C19 (P33261 whole entry): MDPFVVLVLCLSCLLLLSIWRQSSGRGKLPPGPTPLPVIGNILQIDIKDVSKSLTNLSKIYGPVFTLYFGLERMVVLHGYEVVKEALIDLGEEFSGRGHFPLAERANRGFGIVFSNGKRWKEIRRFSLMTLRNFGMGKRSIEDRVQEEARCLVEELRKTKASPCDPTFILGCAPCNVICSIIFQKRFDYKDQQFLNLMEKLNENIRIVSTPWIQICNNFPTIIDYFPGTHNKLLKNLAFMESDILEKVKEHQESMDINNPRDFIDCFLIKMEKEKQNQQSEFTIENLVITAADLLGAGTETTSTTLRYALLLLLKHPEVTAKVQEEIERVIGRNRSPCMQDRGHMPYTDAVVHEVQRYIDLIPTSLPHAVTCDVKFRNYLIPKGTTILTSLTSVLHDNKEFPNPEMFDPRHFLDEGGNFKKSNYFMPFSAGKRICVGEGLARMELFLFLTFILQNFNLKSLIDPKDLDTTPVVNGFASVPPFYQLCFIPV
Data set [14] has as its target Cytochrome P450 2D6 (Homo sapiens, UniProt P10635). The data set is described as follows: Inhibition of CYP2D6. Format: ADME.
For data set [15], the target named is Cytochrome P450 3A4 (Homo sapiens, UniProt P08684). The data set is described as follows: Inhibition of CYP3A4. Format: ADME.
The target in data set [16] is Histamine H1 receptor (Homo sapiens) (UniProt P35367). The data set can be described thus: Inhibition of human histamine H1 receptor at 10 uM.
Sequence of Histamine H1 receptor (Homo sapiens) (P35367 whole entry): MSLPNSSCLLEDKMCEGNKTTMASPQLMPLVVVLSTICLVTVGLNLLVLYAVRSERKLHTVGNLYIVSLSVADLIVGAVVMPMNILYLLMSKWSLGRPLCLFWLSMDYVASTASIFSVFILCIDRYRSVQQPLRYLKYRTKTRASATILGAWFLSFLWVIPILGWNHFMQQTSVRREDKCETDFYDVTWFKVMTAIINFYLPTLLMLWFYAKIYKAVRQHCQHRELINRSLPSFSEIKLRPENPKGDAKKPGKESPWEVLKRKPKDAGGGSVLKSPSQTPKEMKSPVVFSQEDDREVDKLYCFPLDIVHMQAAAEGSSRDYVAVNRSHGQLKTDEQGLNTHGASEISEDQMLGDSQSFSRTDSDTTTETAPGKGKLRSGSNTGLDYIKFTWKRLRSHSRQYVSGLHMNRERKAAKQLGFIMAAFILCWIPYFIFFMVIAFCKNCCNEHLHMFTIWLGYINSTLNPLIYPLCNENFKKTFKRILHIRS
For data set [17], the target named is Histamine H2 receptor (Homo sapiens) (UniProt P25021). The data set is described as follows: Inhibition of human histamine H2 receptor at 10 uM.
Sequence of Histamine H2 receptor (Homo sapiens) (P25021 whole entry): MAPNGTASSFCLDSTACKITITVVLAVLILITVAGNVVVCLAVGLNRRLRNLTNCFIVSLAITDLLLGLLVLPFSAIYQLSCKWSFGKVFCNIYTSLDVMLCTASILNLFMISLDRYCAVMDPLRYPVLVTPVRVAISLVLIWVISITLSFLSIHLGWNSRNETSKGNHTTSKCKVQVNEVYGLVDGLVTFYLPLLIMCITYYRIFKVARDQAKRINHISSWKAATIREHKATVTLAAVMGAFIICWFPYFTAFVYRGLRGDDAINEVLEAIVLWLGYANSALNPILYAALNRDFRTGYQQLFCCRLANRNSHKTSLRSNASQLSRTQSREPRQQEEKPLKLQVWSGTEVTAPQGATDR
The target in data set [18] is Histamine H4 receptor (Homo sapiens) (UniProt Q9H3N8). The data set is described as follows: Inhibition of human histamine H4 receptor at 10 uM.
Sequence of Histamine H4 receptor (Homo sapiens) (Q9H3N8 whole entry): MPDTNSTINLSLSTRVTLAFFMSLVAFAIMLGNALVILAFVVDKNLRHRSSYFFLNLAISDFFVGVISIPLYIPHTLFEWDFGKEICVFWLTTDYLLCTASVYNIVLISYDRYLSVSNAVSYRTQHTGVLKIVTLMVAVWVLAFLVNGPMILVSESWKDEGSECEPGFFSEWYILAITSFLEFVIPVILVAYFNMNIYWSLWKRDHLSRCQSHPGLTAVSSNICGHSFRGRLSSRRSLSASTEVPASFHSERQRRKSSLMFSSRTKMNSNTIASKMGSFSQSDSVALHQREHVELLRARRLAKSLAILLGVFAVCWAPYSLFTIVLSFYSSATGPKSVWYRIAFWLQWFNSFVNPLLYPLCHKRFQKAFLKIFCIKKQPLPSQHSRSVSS
Data set [19] addresses Sodium-dependent dopamine transporter (Homo sapiens) (UniProt Q01959). The data set can be described thus: Inhibition of DAT at 10 uM.
Data set [20] concerns the target Voltage-gated inwardly rectifying potassium channel KCNH2 (Homo sapiens, UniProt Q12809). The data set can be described thus: Inhibition of human Erg by patch clamp assay.
Data set [21] in a line: Half life in rat at 1 mg/kg, iv. Format: ADME, organism-based. Also noted: dose 1 mg/kg, route intravenous. To be noted: in vivo. The gist of the method: (§2)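 Rat PK: iv dose with vehicle 3% DMSO, 30% solutol, 67% phosphate buffered saline. Oral 5 mg/kg dose with vehicle 50% Tween 80, 40% propylene carbonate, 10% propylene glycol.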
The nature of data set [22]: Volume of distribution in rat at 1 mg/kg, iv. The class given is ADME, organism-based. Also on record: dose 1 mg/kg, route intravenous. The note with it: in vivo. Summed up:
as §2

A short description of data set [23]: Clearance in rat at 1 mg/kg, iv. Format: ADME, organism-based. Also noted: dose 1 mg/kg, route intravenous. To be noted: in vivo. The gist of the method:
as §2

A short description of data set [24]: Cmax in rat at 5 mg/kg, po. The class given is ADME, organism-based. Also on record: dose 5 mg/kg, route oral. The note with it: in vivo.
Data set [25] is described as follows: Oral bioavailability in rat at 5 mg/kg. To be noted: in vivo. The class given is ADME, organism-based. Summed up:
as §2

Data set [26] can be described thus: Drug uptake in rat brain at 5 mg/kg, po measured after 6 hrs. Also noted: dose 5 mg/kg, route oral. The class given is ADME, organism-based. To be noted: read-out: Drug uptake. The gist of the method: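 Rats given 5 mg/kg po in 50% Tween 80, 40% propylene carbonate, 10% propylene glycol. Brain concentration determined 6 h after dosing.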
A short description of data set [27]: Ratio drug uptake in brain to plasma of rat at 10 mg/kg, ip measured after 6 hrs. Also noted: dose 10 mg/kg, route intraperitoneal. To be noted: read-out: BPR. Format: ADME, organism-based.

Sequence of Histamine H3 receptor (Rattus norvegicus, UniProt Q9QYN8) (Q9QYN8 whole entry): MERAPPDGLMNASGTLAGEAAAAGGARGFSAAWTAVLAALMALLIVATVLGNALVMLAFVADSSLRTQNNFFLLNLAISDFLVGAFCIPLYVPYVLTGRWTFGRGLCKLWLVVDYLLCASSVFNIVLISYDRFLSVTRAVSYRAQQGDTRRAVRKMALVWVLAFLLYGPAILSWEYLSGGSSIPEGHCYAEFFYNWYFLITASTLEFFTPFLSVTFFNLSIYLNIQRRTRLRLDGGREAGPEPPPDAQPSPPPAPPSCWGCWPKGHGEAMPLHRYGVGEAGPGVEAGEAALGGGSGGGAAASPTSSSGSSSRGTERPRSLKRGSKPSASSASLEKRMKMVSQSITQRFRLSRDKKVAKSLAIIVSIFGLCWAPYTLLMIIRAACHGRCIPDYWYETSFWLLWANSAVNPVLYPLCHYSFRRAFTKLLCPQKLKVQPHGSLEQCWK
T1 sequence (Q9Y5N1 whole entry): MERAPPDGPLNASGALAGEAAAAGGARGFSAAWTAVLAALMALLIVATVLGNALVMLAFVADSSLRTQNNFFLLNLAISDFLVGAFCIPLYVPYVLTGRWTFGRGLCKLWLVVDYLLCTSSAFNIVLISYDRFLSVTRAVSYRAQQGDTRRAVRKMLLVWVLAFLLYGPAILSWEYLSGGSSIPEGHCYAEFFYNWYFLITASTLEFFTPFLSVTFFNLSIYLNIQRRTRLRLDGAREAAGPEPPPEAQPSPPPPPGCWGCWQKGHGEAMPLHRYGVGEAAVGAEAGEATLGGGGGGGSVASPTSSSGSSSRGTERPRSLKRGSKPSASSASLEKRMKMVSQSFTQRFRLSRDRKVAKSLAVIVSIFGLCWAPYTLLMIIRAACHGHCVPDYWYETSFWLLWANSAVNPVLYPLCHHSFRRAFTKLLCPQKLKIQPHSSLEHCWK
Sequence of Sodium-dependent dopamine transporter (Homo sapiens) (Q01959 whole entry): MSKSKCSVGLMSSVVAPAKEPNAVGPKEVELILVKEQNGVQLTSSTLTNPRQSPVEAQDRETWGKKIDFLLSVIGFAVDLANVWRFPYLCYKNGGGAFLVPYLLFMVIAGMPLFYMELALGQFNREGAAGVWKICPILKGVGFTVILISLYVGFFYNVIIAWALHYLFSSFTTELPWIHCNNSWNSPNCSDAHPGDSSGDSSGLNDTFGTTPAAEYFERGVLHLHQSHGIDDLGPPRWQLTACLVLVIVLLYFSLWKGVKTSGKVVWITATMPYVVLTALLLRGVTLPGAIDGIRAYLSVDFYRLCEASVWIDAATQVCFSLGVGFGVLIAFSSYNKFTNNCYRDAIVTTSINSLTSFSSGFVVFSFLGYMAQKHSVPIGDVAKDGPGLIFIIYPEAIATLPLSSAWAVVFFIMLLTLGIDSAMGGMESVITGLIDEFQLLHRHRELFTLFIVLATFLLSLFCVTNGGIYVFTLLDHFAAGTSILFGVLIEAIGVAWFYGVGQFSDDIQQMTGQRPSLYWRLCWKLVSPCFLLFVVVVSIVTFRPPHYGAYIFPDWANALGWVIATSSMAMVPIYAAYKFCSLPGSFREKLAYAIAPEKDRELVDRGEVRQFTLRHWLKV
Sequence of Voltage-gated inwardly rectifying potassium channel KCNH2 (Q12809 whole entry): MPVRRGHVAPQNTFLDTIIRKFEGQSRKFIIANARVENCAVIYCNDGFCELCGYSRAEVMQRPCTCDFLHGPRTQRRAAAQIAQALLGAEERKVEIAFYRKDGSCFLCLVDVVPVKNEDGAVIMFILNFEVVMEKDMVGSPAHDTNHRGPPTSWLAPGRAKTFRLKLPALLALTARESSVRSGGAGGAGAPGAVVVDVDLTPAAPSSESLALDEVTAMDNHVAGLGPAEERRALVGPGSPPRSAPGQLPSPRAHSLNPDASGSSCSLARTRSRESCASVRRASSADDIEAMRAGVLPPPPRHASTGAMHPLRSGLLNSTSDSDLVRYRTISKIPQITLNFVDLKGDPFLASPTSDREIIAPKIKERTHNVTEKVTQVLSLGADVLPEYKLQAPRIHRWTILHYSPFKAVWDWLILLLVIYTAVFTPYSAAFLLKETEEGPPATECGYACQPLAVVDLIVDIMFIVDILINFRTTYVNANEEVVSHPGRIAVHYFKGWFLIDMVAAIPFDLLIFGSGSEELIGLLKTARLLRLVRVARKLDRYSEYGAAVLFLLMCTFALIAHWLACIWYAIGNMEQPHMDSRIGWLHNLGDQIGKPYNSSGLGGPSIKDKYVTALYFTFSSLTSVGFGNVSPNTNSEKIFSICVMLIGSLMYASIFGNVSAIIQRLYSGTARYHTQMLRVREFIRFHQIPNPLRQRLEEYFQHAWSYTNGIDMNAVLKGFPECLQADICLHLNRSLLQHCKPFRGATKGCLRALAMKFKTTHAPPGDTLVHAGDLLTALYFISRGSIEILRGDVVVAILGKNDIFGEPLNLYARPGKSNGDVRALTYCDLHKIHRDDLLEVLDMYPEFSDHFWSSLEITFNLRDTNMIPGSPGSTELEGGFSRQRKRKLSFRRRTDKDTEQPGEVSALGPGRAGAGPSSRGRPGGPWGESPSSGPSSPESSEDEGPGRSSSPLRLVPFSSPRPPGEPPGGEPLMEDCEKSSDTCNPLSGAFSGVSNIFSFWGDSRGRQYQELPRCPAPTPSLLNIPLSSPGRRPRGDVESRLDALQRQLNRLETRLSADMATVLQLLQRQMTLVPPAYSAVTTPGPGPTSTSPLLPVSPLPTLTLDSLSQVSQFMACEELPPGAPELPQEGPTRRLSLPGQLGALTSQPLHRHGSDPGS
Sequence of Cytochrome P450 2D6 (P10635 whole entry): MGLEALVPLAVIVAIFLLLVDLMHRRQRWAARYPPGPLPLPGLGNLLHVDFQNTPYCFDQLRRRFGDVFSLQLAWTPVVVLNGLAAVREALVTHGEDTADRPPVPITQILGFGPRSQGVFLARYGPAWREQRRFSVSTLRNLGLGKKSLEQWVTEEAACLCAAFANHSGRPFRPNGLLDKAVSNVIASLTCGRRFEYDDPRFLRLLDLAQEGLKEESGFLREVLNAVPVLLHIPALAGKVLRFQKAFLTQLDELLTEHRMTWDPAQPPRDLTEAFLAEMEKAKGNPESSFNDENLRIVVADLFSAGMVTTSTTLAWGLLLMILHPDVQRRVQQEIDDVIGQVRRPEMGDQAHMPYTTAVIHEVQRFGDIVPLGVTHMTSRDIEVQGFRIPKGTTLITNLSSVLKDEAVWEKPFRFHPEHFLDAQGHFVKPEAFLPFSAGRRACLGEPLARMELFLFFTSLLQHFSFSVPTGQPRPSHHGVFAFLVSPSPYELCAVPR

As for `O=c1ccc(-c2ccc(OC3CCN(C4CCC4)CC3)cc2)n[nH]1`, the Ki in data set [1] stood at 1.9 nM; in data set [2] it was 2.2 nM. In addition, the EC50 in data set [3] was determined as 1.1 nM. In [4], the Papp was determined as 16.5 ×10⁻⁶ cm/s. Also, the solubility in data set [5] and in data set [6] was greater than 1000 µg/mL throughout. The half-life in [7] was greater than 0.667 h; in [8], greater than 0.667 h; in data set [9], greater than 0.667 h; in data set [10], greater than 0.667 h; in [21], 2.3 h. In addition, the IC50 in data set [11] was greater than 30000 nM; in data set [12], greater than 30000 nM; in data set [13], greater than 30000 nM; in data set [14], greater than 30000 nM; in [15], greater than 30000 nM; in data set [20] it was 8000 nM. For the same molecule, the inhibition was less than 10% in data set [16], less than 10% in data set [17], less than 10% in data set [18] and 63% in [19]. This molecule also registered a Vd in data set [22] of 2.5 L/kg. Moreover, the clearance in [23] amounted to 13 mL/min/kg. This molecule showed a Cmax in data set [24] of 441 ng/mL. In data set [25], this molecule yielded a bioavailability of 35%. In data set [26], the concentration at 6 h turned out to be 1400 nM. Moreover, in [27], the Kp at 6 h stood at 1.9.
In data set [2], `C[C@@H]1CC(=O)NN=C1c1ccc(OC2CCN(C3CCC3)CC2)cc1` displayed a Ki of 9.6 nM.
In the case of `CC1(C)CC(c2ccc(OC3CCN(C4CCC4)CC3)nc2)=NNC1=O`, the Ki was 12 nM in data set [1] and 28 nM in [2].
As to `Cn1nc(-c2ccc(OC3CCN(C4CCC4)CC3)cc2)ccc1=O`, the Ki in data set [1] stood at 2.4 nM; in data set [2], 3.1 nM.
With `C[C@H]1CC(=O)NN=C1c1ccc(OC2CCN(C3CCC3)CC2)cc1`, the affinity in data set [2] corresponds to a Ki of 13 nM. In data set [19], this molecule returned an inhibition of 13%. The molecule also showed a half-life in data set [21] of 4.4 h. Moreover, the volume of distribution (Vd) in data set [22] stood at 7.6 L/kg. The clearance in [23] was 23 mL/min/kg. In addition, the Cmax in data set [24] was 253 ng/mL. The molecule also showed a bioavailability in [25] of 56%. Moreover, the Kp at 6 h in data set [27] worked out at 5.3.
In the case of `O=c1ccc(-c2ccc(OC3CCN(C4CCC4)CC3)nc2)nn1-c1ccccn1`, the Ki in data set [1] is 34 nM; in [2] it was 82 nM.
As for `Cn1nc(-c2ccc(OC3CCNCC3)cc2)ccc1=O`, the Ki in data set [1] is 695 nM; in data set [2] it was greater than 1000 nM.
Regarding `O=c1ccc(-c2ccc(OC3CCN(C4CCC4)CC3)cc2)nn1-c1ccccn1`, the Ki amounted to 9.8 nM in data set [1] and 15 nM in data set [2].
On to `Cn1nc(-c2ccc(OC3CCN(C4CCC4)CC3)nc2)ccc1=O`, for which the Ki was 1.8 nM in data set [1] and 8.6 nM in [2].
Regarding `O=c1ccc(-c2ccc(OC3CCN(C4CCC4)CC3)nc2)n[nH]1`, the Ki in [1] is 6.3 nM; in data set [2], 19 nM. Besides, the IC50 in data set [20] was determined as 9000 nM. The molecule further gave a bioavailability in data set [25] of 21%.
